Active and inactive are the calls of the source. The calls are words filed in the database; no cut-off is given here.
Key:
[1] = molecular target: Indoleamine 2,3-dioxygenase 1 (Homo sapiens) (UniProt P14902); test: Inhibition of human IDO1 assessed as reduction in kynurenine production at 100 uM using tryptophan as substrate by cellular assay
[2] = molecular target: Indoleamine 2,3-dioxygenase 1 (Homo sapiens) (UniProt P14902); test: Inhibition of human IDO1 assessed as reduction in kynurenine production at 100 uM using tryptophan as substrate by enzymatic assay
[3] = Cytotoxicity against mouse P815B cells incubated for 2 to 4 hrs by MTS assay; type: cell-based, P815; settings: time 2-4 hrs, read-out: LD50 (the source's name)
Procedure, shortened: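 1 × 10⁵ cells per well in DMEM; MTS with PMS, diluted in PBS, added to the wells; incubated 2–4 h at 37 °C; absorbance read at 490 nm.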

[4] = Cysteamine reactivity assessed as aromatic signals at 1 mM measured after 30 mins by 1H NMR spectroscopy; type: physicochemical; settings: 0.5 h, 1000 µM
[5] = Toxicity in mouse P815 cells assessed as cell cycle distribution at > 100 uM measured after 6 to 12 hrs by propidium iodide DNA staining based flow cytometry; settings: time 6-12 hrs
[6] = Cysteamine reactivity assessed as aromatic signals at 1 mM measured after 30 mins by LC-MS/MS analysis; type: physicochemical; settings: 0.5 h, 1000 µM
[7] = Metabolic stability in liver microsomes (unknown origin) assessed as half life at 10 uM by UPLC analysis; type: ADME, Microsome
[8] = molecular target: Tryptophan 2,3-dioxygenase (Homo sapiens, UniProt P48775); test: Inhibition of human TDO2 expressed in HEK293E cells assessed as reduction in N-formylkynurenine formation using tryptophan as substrate measured after 24 hrs by HPLCC based UV spectrometry; type: cell-based, HEK2936E
Tryptophan 2,3-dioxygenase, sequence (P48775 whole entry): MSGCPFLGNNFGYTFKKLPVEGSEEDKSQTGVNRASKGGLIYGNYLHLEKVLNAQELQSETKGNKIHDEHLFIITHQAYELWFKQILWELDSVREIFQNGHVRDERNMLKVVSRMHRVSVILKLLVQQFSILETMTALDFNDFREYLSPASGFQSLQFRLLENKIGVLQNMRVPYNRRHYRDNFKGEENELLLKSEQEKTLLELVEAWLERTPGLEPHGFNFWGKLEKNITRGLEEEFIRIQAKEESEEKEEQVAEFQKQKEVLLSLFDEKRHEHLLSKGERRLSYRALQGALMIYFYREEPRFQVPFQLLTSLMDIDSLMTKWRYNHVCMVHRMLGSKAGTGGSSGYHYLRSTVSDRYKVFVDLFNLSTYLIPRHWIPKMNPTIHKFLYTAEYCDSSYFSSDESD

Indoleamine 2,3-dioxygenase 1 (Homo sapiens), sequence (P14902 whole entry, looked up): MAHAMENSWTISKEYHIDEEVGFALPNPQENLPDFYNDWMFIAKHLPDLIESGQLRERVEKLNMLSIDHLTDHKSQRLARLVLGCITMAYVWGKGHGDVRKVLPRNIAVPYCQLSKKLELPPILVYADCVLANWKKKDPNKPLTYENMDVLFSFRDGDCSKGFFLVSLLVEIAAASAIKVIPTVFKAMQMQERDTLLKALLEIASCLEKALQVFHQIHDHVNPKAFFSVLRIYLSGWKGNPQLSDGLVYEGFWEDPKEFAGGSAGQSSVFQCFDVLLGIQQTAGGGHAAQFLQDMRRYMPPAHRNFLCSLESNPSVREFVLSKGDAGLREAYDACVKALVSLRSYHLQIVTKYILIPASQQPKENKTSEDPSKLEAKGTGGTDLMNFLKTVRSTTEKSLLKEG

With Fc1ccc2c(/C=C/c3cccnc3)c[nH]c2c1 the inhibition [1] was “inactive”, the inhibition [2] was “inactive” and the CC50 [3] was greater than 80 µM.

In the case of c1ccc2c(-c3ccc4n[nH]nc4c3)c[nH]c2c1, the Drug metabolism [4] is reported as “Metabolite_Notdetected”, the Activity [5] is reported as “Non-Toxic” and the Drug metabolism [6] is reported as “Metabolite_Notdetected”. It also gave a CC50 [3] greater than 100 µM.

c1ccc2c(-c3ccc4cnccc4c3)c[nH]c2c1 gave a CC50 [3] greater than 30 µM.

FC(F)(F)Cn1nnc2ccc(-c3c[nH]c4ccccc34)cc21 gave a half-life at 10 µM [7] of 45 min.

For Fc1ccc2c(/C=C/c3nnn[nH]3)c[nH]c2c1, the Drug metabolism [4] was “Metabolite_Detected”, the inhibition [1] was “inactive” and the Drug metabolism [6] was “Metabolite_Detected”. The half-life at 10 µM [7] was greater than 1440 min, the inhibition [2] was “inactive” and the CC50 [3] was greater than 100 µM.

Work on c1ccc2c(-c3ccc4ccncc4c3)c[nH]c2c1 yielded a CC50 [3] greater than 20 µM.

Compound c1ccc2c(-c3ccc4ncncc4c3)c[nH]c2c1 has a CC50 [3] greater than 100 µM.

For O=C1NCC2C=CC(c3c[nH]c4ccccc34)=CC2N1 (stereo not given), the CC50 [3] was greater than 30 µM.

Work on c1ccc2c(-c3ccc4cncnc4c3)c[nH]c2c1 yielded a CC50 [3] greater than 100 µM.

O=S(=O)(c1ccc(-c2c[nH]c3cc(F)ccc23)cn1)N1CCNCC1 gave an IC50 [8] of 3.2 µM.

— ChEMBL document CHEMBL4808224, “Rational Design of Original Fused-Cycle Selective Inhibitors of Tryptophan 2,3-Dioxygenase” (J Med Chem, 2021)
